# Data published in ChEMBL document CHEMBL4177526, “Discovery and structure activity relationship of the first potent cryptosporidium FIKK kinase inhibitor” (Bioorg Med Chem, 2017).
# Experiments:
# [1] = target: MAP kinase-interacting serine/threonine-protein kinase 1 (Homo sapiens) (UniProt Q9BUB5); assay: Inhibition of human MNK1 (2 to 424 residues) assessed as residual activity at 500 nM in presence of 33P-ATP by filter binding assay relative to control
# [2] = target: MAP kinase-interacting serine/threonine-protein kinase 2 (Homo sapiens) (UniProt Q9HBH9); assay: Inhibition of human MNK2alpha (2 to 465 residues) assessed as residual activity at 500 nM in presence of 33P-ATP by filter binding assay relative to control
# [3] = target: Mitogen-activated protein kinase kinase kinase kinase 5 (Homo sapiens) (UniProt Q9Y4K4); assay: Inhibition of MAP4K5 (unknown origin) assessed as residual activity at 500 nM relative to control
# [4] = test system: Cryptosporidium parvum; assay: Selectivity ratio of IC50 for Cryptosporidium parvum CDPK1 to IC50 for recombinant Cryptosporidium parvum FIKK
# [5] = target: Proto-oncogene tyrosine-protein kinase Src (Homo sapiens) (UniProt P12931); assay: Inhibition of human SRC (1 to 536 residues) assessed as residual activity at 500 nM in presence of 33P-ATP by filter binding assay relative to control
# [6] = test system: Cryptosporidium parvum; assay: Antiparasitic activity against Cryptosporidium parvum Iowa oocysts infected in human HCT8 cells pretreated prior to infection measured after 48 hrs by fluorescein labeled Vicia villosa lectin/Hoechst 33258 staining based epifluorescence microscopic analysis; assay type: functional, organism-based; details: Cryptosporidium parvum, Iowa, HCT-8; read-out: EC50
# Outline: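 HCT-8 cells grown in RPMI-1640 with 10% heat-inactivated FBS and penicillin. Three-fold compound dilutions in culture medium were added to confluent cells before about 5500 excysted C. parvum Iowa oocysts per well. After 48 h, cells were fixed with 4% paraformaldehyde and permeabilized. Vacuoles were stained with fluorescein-Vicia villosa lectin (1.33 µg/mL, 1 h, 37 °C) and nuclei with Hoechst 33258, then imaged by epifluorescence microscopy.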
# [7] = target: Angiopoietin-1 receptor (Homo sapiens) (UniProt Q02763); assay: Inhibition of human TIE2 (771 to 1124 residues) assessed as residual activity at 500 nM in presence of 33P-ATP by filter binding assay relative to control
# Angiopoietin-1 receptor (Homo sapiens), sequence (Q02763 whole entry, the tested form may be a part): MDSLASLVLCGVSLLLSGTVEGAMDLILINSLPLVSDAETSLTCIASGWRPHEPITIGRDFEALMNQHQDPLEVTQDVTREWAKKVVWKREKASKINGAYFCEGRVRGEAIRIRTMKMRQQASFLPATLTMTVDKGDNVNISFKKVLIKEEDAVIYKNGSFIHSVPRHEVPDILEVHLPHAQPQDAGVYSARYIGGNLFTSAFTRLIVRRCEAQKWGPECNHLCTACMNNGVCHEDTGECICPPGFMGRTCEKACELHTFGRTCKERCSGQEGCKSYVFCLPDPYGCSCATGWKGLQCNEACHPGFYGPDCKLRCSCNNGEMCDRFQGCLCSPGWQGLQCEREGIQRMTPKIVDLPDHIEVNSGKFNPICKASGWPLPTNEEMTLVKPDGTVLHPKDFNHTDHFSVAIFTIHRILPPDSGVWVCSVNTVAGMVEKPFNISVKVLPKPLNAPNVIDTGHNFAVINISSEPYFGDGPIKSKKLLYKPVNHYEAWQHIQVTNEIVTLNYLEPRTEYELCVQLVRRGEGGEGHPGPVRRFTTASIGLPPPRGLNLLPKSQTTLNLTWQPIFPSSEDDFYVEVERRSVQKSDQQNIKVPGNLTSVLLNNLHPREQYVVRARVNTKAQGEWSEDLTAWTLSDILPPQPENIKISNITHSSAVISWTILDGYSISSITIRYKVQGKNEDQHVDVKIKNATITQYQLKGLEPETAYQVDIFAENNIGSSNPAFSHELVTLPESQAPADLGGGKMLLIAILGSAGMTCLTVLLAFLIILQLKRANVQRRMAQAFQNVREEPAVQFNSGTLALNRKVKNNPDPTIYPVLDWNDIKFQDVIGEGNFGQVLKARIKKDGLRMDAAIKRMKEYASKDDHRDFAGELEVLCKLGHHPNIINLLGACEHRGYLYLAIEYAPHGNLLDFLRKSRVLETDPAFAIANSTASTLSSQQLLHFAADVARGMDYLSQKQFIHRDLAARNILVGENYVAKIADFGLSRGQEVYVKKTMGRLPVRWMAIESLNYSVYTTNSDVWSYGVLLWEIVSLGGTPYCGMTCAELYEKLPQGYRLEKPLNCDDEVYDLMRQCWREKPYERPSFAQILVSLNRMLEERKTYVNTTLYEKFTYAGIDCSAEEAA
# [8] = target: Serine/threonine-protein kinase N2 (Homo sapiens) (UniProt Q16513); assay: Inhibition of human PRK2 (501 to 984 residues) assessed as residual activity at 500 nM in presence of 33P-ATP by filter binding assay relative to control
# [9] = target: MAP/microtubule affinity-regulating kinase 4 (Homo sapiens) (UniProt Q96L34); assay: Inhibition of human MARK4 (1 to 367 residues) assessed as residual activity at 500 nM in presence of 33P-ATP by filter binding assay relative to control
# MAP/microtubule affinity-regulating kinase 4 (Homo sapiens), sequence (Q96L34 whole entry, the tested form may be a part): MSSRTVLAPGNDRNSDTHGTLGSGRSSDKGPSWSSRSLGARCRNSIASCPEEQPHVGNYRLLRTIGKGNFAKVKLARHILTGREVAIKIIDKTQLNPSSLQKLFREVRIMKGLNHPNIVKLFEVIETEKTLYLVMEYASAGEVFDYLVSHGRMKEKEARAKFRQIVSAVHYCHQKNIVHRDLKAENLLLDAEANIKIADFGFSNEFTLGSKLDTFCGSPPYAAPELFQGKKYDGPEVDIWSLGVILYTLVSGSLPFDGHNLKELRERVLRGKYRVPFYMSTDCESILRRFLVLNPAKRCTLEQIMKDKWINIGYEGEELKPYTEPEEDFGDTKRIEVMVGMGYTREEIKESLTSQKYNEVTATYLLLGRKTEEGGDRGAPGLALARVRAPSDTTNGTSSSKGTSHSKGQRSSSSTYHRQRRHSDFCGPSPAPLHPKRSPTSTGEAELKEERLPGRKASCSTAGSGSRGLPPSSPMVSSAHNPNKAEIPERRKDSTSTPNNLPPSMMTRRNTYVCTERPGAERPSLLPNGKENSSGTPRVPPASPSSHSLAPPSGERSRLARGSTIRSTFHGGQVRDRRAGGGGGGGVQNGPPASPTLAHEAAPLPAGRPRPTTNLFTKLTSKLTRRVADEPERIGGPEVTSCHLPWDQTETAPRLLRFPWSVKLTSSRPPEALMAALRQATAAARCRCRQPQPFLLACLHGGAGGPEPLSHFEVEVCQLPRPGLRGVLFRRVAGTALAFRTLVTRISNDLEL
# [10] = target: Serine/threonine-protein kinase Chk1 (Homo sapiens) (UniProt O14757); assay: Inhibition of human CHK1 (1 to 476 residues) assessed as residual activity at 500 nM in presence of 33P-ATP by filter binding assay relative to control
# Serine/threonine-protein kinase Chk1 (Homo sapiens), sequence (O14757 whole entry, the tested form may be a part): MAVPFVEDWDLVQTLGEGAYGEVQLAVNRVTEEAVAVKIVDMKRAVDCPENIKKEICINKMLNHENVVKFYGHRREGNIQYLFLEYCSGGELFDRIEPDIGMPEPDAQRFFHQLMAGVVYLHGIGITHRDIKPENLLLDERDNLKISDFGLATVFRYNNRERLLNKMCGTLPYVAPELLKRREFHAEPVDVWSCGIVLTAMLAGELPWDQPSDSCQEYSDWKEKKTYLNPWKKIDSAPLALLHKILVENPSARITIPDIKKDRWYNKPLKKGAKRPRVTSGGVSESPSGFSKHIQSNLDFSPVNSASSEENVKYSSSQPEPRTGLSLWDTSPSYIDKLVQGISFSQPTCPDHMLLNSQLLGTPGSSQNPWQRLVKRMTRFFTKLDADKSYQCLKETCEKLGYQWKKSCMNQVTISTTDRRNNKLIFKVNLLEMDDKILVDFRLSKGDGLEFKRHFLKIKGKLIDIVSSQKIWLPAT
# [11] = test system: RAC-alpha serine/threonine-protein kinase (Homo sapiens), P31749 [S473D]; assay: Inhibition of human PKBalpha S473D mutant (118 to 480 residues) assessed as residual activity at 500 nM in presence of 33P-ATP by filter binding assay relative to control
# RAC-alpha serine/threonine-protein kinase (Homo sapiens), P31749 [S473D], sequence (P31749 whole entry S473D, the tested form may be a part): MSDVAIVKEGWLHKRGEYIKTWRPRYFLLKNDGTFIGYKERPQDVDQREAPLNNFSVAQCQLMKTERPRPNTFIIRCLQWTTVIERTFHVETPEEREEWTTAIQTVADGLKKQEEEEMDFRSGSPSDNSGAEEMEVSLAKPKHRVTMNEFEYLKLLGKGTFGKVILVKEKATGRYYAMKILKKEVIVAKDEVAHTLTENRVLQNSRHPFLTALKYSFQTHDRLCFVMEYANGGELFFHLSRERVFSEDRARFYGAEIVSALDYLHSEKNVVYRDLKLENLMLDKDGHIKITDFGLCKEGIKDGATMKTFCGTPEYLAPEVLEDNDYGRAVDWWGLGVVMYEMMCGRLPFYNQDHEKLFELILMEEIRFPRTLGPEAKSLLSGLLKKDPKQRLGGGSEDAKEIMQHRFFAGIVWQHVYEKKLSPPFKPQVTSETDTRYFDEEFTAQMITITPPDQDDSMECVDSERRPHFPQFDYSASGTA
# [12] = target: Discoidin domain-containing receptor 2 (Homo sapiens) (UniProt Q16832); assay: Inhibition of human DDR2 (467 to 854 residues) assessed as residual activity at 500 nM in presence of 33P-ATP by filter binding assay relative to control
# [13] = target: MAP kinase-activated protein kinase 5 (Homo sapiens) (UniProt Q8IW41); assay: Inhibition of human PRAK (1 to 471 residues) assessed as residual activity at 500 nM in presence of 33P-ATP by filter binding assay relative to control
# [14] = target: Rho-associated protein kinase 2 (Homo sapiens) (UniProt O75116); assay: Inhibition of human ROCK2 (2 to 543 residues) assessed as residual activity at 500 nM in presence of 33P-ATP by filter binding assay relative to control
# [15] = target: NUAK family SNF1-like kinase 1 (Homo sapiens) (UniProt O60285); assay: Inhibition of human NUAK1 (2 to 660 residues) assessed as residual activity at 500 nM in presence of 33P-ATP by filter binding assay relative to control
# [16] = target: Insulin receptor-related protein (Homo sapiens) (UniProt P14616); assay: Inhibition of human IRR (944 to 1236 residues) assessed as residual activity at 500 nM in presence of 33P-ATP by filter binding assay relative to control
# Insulin receptor-related protein (Homo sapiens), sequence (P14616 27-742 limits assumed): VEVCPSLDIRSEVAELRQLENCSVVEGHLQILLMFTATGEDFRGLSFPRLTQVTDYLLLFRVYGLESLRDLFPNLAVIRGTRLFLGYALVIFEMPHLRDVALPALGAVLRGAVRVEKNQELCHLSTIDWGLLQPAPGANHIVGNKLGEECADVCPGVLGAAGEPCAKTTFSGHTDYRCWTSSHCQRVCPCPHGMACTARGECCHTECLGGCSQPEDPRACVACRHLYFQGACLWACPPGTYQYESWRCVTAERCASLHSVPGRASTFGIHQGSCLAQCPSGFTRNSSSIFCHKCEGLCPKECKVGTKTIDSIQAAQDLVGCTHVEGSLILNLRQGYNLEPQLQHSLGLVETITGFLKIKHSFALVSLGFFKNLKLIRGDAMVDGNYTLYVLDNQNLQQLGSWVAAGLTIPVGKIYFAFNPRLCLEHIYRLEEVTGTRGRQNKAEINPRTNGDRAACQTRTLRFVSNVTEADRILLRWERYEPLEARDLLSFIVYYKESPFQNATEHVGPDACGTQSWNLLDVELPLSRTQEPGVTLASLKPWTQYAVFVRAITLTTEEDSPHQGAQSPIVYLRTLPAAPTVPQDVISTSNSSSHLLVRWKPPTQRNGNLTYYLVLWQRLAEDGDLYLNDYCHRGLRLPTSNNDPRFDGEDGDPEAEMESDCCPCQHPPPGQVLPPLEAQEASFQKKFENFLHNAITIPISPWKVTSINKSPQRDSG
# Insulin receptor-related protein (Homo sapiens), sequence (P14616 747-1297 limits assumed): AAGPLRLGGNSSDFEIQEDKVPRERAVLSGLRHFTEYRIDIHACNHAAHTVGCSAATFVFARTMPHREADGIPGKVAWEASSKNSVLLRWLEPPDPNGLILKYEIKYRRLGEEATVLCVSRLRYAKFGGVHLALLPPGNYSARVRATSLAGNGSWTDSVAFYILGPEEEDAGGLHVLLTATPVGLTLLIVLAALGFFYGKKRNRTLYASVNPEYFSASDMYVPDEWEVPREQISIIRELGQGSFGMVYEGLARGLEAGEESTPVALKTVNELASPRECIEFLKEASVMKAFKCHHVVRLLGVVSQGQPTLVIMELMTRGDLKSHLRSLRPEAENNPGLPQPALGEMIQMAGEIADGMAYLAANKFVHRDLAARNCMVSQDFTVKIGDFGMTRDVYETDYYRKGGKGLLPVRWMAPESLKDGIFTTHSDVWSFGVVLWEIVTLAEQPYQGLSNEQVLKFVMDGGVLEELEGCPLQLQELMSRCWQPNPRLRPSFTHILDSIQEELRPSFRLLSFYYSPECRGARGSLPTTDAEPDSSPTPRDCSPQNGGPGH
# [17] = target: MAP/microtubule affinity-regulating kinase 4 (Homo sapiens) (UniProt Q96L34); assay: Inhibition of human MARK4 (2 to 752 residues) assessed as residual activity at 500 nM in presence of 33P-ATP by filter binding assay relative to control
# [18] = target: Inhibitor of nuclear factor kappa-B kinase subunit beta (Homo sapiens) (UniProt O14920); assay: Inhibition of human IKKbeta (1 to 736 residues) assessed as residual activity at 500 nM in presence of 33P-ATP by filter binding assay relative to control
# [19] = target: Serine/threonine-protein kinase 33 (Homo sapiens) (UniProt Q9BYT3); assay: Inhibition of human STK33 (1 to 514 residues) assessed as residual activity at 500 nM in presence of 33P-ATP by filter binding assay relative to control
# [20] = test system: Serine/threonine-protein kinase PAK 2 (Homo sapiens), Q13177 [T402E]; assay: Inhibition of human PAK2 T402E mutant (1 to 524 residues) assessed as residual activity at 500 nM in presence of 33P-ATP by filter binding assay relative to control
# [21] = target: Misshapen-like kinase 1 (Homo sapiens) (UniProt Q8N4C8); assay: Inhibition of human MINK1 (1 to 320 residues) assessed as residual activity at 500 nM in presence of 33P-ATP by filter binding assay relative to control
# [22] = test system: Cryptosporidium parvum; assay: Inhibition of recombinant Cryptosporidium parvum FIKK assessed as change in melting temperature at 50 uM by differential static light scattering method
# [23] = target: TAK1/TAB1 (Homo sapiens) (UniProt Q15750+O43318); assay: Inhibition of human TAK1 (1 to 303 residues)/TAB1 (437 to 504 residues) at 500 nM in presence of 33P-ATP by filter binding assay relative to control; assay type: protein-complex assay
# [24] = target: Mitogen-activated protein kinase kinase kinase 11 (Homo sapiens) (UniProt Q16584); assay: Inhibition of human MLK3 (96 to 386 residues) assessed as residual activity at 500 nM in presence of 33P-ATP by filter binding assay relative to control
# Mitogen-activated protein kinase kinase kinase 11 (Homo sapiens), sequence (Q16584 whole entry, looked up, the tested form may be a part): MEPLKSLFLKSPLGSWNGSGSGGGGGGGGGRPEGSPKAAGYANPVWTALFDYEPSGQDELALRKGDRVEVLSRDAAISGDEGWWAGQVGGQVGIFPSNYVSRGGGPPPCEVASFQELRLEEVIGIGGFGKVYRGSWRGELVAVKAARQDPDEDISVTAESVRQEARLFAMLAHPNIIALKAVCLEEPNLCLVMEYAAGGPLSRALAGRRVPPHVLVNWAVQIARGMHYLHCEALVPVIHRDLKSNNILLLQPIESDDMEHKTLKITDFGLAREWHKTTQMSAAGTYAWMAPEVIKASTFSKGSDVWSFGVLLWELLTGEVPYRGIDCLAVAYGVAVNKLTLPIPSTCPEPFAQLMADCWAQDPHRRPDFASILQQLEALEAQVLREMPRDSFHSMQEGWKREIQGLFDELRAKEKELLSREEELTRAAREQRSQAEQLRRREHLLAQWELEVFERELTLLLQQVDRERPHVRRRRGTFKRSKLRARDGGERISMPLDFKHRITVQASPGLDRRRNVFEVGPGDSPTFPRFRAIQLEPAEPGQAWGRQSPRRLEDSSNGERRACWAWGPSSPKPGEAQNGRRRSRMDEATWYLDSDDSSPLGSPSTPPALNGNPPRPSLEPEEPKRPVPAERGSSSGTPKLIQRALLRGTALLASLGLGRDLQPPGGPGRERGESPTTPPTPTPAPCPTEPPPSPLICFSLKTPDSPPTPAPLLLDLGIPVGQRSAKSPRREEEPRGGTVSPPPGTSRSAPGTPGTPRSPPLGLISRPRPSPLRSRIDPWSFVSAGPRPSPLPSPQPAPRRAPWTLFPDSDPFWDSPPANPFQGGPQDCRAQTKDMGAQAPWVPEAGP
# [25] = target: Ephrin type-B receptor 2 (Homo sapiens) (UniProt P29323); assay: Inhibition of human EPHB2 (560 to 987 residues) assessed as residual activity at 500 nM in presence of 33P-ATP by filter binding assay relative to control
smiles,measurement,setting,value
Cc1cccc(-c2nc(N)sc2-c2ccc3ncccc3n2)c1,Activity,[1],99%
same,Activity,[2],98%
same,Activity,[3],148%
same,Ratio IC50,[4],940
same,Activity,[5],105%
same,EC50,[6],2600 nM
same,Activity,[7],106%
same,Activity,[8],121%
same,Activity,[9],116%
same,Activity,[10],109%
same,Activity,[11],115%
same,Activity,[12],91%
same,Activity,[13],105%
same,Activity,[14],112%
same,Activity,[15],86%
same,Activity,[16],94%
same,Activity,[17],116%
same,Activity,[18],114%
same,Activity,[19],97%
same,Activity,[20],103%
same,Activity,[21],74%
same,ΔTm,[22],5.2 °C
same,inhibition,[23],60%
same,Activity,[24],101%
same,Activity,[25],95%
